Measurements published in ChEMBL document CHEMBL3817746, “6-Oxooxazolidine-quinazolines as noncovalent inhibitors with the potential to target mutant forms of EGFR” (Bioorg Med Chem, 2016).

Tests used:
A-431 = assay: Antiproliferative activity against human A431 cells overexpressing wild-type EGFR after 72 hrs by MTT assay; format: functional, cell-based; details: A-431, 72 h
NCI-H1975 = assay: Antiproliferative activity against human NCI-H1975 cells expressing L858R/T790M mutant EGFR after 72 hrs by MTT assay; format: functional, cell-based; details: NCI-H1975, 72 h
[1] = target: Epidermal growth factor receptor (Homo sapiens, UniProt P00533); assay: Inhibition of wild type human EGFR preincubated for 5 mins followed by ATP addition for 30 mins by HTRF assay
[2] = target: Epidermal growth factor receptor (Homo sapiens, UniProt P00533, L858R); assay: Inhibition of recombinant human EGFR L858R mutant expressed in baculovirus infected insect cells preincubated for 5 mins followed by ATP addition for 30 mins by HTRF assay
Procedure, shortened: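 Purchased EGFR L858R kinase and substrate were preincubated with compound for 5 min in enzymatic buffer. ATP was then added to start the reaction, which ran 30 min at room temperature. It was stopped with EDTA-containing detection reagents, and HTRF detection ran for 1 h. IC50 was fitted from the dose-response data as the mean of three independent experiments.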

[3] = target: Epidermal growth factor receptor (Homo sapiens, UniProt P00533, T790M); assay: Inhibition of EGFR T790M mutant (unknown origin) preincubated for 5 mins followed by ATP addition for 30 mins by HTRF assay; format: protein assay
A549 = assay: Cytotoxicity against human A549 cells assessed as cell growth inhibition after 72 hrs by MTT assay; format: ADME, cell-based; details: A549, 72 h
HepG2 = assay: Cytotoxicity against human HepG2 cells assessed as cell growth inhibition after 72 hrs by MTT assay; format: ADME, cell-based; details: HepG2, 72 h

Sequence of Epidermal growth factor receptor (Homo sapiens, UniProt P00533) (P00533 whole entry): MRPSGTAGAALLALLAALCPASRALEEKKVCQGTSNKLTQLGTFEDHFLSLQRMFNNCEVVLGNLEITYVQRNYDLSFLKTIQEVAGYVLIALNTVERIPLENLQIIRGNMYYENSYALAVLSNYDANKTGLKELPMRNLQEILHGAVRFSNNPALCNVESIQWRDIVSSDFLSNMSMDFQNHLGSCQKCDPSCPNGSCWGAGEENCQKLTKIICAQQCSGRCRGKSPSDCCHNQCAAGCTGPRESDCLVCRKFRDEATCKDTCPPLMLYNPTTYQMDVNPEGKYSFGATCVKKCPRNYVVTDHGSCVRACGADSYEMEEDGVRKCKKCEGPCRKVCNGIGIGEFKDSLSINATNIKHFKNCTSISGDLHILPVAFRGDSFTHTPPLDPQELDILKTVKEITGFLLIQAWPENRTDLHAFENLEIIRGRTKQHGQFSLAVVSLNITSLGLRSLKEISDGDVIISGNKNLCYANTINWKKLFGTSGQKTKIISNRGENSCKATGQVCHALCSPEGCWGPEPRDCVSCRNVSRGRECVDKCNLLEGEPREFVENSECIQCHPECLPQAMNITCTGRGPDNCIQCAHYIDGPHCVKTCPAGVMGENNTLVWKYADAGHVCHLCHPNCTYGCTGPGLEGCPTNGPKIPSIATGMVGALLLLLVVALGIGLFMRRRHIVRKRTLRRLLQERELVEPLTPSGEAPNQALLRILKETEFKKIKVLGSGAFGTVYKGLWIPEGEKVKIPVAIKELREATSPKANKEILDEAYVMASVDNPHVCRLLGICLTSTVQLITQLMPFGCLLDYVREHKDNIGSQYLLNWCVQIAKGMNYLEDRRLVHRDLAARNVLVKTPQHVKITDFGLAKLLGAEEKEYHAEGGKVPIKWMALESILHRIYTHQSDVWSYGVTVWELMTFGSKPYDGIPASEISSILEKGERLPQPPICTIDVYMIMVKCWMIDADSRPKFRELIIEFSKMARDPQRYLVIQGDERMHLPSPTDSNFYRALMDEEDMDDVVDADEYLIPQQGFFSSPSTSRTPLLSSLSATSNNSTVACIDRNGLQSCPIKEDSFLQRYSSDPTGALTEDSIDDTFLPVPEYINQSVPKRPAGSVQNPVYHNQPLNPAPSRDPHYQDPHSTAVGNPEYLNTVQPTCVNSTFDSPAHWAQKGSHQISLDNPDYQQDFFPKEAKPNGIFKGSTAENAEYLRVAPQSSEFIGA
Sequence of Epidermal growth factor receptor (Homo sapiens, UniProt P00533, T790M) (P00533 25-1210 T790M limits assumed): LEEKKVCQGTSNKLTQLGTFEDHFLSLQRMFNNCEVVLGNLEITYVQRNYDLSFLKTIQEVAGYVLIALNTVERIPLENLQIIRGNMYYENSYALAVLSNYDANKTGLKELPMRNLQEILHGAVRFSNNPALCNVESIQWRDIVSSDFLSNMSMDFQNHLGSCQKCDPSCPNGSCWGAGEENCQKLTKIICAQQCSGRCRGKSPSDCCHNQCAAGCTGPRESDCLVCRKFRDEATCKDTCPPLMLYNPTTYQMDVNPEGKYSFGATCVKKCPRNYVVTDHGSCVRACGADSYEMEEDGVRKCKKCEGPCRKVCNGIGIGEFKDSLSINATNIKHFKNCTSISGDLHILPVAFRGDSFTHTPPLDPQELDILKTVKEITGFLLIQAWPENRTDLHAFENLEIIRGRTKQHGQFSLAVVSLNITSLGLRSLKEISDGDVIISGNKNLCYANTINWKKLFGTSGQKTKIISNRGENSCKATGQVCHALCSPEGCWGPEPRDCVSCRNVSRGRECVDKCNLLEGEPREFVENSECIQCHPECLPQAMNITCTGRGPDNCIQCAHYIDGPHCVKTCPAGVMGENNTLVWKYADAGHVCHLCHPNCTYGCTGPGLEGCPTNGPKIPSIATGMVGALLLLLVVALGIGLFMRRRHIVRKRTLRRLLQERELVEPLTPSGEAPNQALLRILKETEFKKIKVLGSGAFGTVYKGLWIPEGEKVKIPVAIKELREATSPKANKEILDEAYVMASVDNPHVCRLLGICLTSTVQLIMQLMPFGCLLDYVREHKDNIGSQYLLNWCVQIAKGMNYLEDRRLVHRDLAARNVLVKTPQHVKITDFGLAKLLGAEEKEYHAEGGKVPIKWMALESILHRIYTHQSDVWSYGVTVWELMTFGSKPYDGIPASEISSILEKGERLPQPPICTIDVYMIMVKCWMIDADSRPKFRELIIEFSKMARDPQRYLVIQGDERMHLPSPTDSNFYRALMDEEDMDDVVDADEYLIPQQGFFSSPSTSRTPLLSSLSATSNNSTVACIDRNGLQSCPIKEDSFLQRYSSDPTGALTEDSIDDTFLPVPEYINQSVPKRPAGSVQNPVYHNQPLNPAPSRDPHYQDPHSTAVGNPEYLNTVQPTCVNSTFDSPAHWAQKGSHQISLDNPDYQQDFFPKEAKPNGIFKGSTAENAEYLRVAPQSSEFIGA
Sequence of Epidermal growth factor receptor (Homo sapiens, UniProt P00533, L858R) (P00533 25-1210 L858R limits assumed): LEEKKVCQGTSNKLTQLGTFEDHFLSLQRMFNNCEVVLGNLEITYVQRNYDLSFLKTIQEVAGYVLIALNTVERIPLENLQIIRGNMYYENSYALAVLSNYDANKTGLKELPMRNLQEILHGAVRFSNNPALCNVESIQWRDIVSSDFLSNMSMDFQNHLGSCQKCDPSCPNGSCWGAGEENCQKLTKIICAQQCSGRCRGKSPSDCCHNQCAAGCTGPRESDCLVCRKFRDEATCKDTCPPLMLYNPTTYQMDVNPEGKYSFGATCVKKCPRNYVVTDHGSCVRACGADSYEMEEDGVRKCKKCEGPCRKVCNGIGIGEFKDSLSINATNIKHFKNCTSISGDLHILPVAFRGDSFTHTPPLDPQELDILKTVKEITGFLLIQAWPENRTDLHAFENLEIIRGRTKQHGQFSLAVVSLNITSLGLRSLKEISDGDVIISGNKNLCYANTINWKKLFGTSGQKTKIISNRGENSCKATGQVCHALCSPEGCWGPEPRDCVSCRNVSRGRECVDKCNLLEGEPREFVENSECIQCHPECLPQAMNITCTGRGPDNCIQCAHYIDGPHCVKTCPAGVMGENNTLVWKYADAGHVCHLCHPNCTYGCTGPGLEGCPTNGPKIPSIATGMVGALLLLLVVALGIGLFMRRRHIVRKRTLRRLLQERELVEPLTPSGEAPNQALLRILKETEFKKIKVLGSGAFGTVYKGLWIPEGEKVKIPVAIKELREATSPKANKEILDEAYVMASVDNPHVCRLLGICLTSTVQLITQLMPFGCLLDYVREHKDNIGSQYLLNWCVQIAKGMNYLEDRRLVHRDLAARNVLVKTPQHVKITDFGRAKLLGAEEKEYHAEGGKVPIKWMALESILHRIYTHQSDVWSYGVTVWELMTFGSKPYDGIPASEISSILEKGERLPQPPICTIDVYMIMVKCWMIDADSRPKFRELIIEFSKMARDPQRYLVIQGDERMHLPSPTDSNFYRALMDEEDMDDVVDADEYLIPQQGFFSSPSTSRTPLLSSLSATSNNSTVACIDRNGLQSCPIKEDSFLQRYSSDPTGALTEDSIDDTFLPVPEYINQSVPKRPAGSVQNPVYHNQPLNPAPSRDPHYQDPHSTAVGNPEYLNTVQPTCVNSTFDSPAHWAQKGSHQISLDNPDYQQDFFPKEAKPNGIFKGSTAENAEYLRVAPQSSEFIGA

| SMILES | IC50 (A-431) | IC50 (NCI-H1975) | IC50 [1] | IC50 [2] | IC50 [3] | IC50 (A549) | IC50 (HepG2) |
| --- | --- | --- | --- | --- | --- | --- | --- |
| O=C1N[C@H](C(=O)Nc2cc3c(Nc4ccc(F)c(Cl)c4)ncnc3cc2OCCCN2CCOCC2)CO1 | 48.7 µM | 12.3 µM | 0.00454 µM | 0.00083 µM | 0.0587 µM | – | – |
| CCOc1cc2ncnc(Nc3ccc(OCc4ccccn4)c(Cl)c3)c2cc1NC(=O)[C@@H]1COC(=O)N1 | > 50 µM | 23.3 µM | – | – | – | – | – |
| COc1cc2ncnc(Nc3cccc(Br)c3)c2cc1NC(=O)[C@H]1COC(=O)N1 | 14.3 µM | 11.1 µM | – | – | – | – | – |
| COCCOc1cc2ncnc(Nc3ccc(F)c(Cl)c3)c2cc1NC(=O)[C@@H]1COC(=O)N1 | 25.9 µM | 22.1 µM | – | – | – | – | – |
| COc1cc2ncnc(Nc3ccc(F)c(Cl)c3)c2cc1NC(=O)[C@H]1COC(=O)N1 | 16.8 µM | 21.2 µM | – | – | – | – | – |
| CCOc1cc2ncnc(Nc3ccc(OCc4ccccn4)c(Cl)c3)c2cc1NC(=O)[C@H]1COC(=O)N1 | > 50 µM | > 50 µM | – | – | – | – | – |
| O=C1N[C@H](C(=O)Nc2cc3c(Nc4ccc(F)c(Cl)c4)ncnc3cc2OCC(F)(F)F)CO1 | 33.9 µM | > 50 µM | – | – | – | – | – |
| COc1cc2ncnc(Nc3ccc(F)c(Cl)c3)c2cc1NC(=O)[C@H]1NC(=O)O[C@@H]1C | 8.65 µM | 8.98 µM | 0.00198 µM | 0.00035 µM | 0.0402 µM | > 50 µM | > 50 µM |
| COc1cc2ncnc(Nc3cccc(Br)c3)c2cc1NC(=O)[C@@H]1COC(=O)N1 | 7.25 µM | 9.08 µM | 0.00047 µM | 0.00038 µM | 0.126 µM | > 50 µM | > 100 µM |
| COCCOc1cc2ncnc(Nc3ccc(F)c(Cl)c3)c2cc1NC(=O)[C@H]1COC(=O)N1 | > 50 µM | > 50 µM | – | – | – | – | – |
| CCOc1cc2ncnc(N[C@@H](C)c3ccccc3)c2cc1NC(=O)[C@@H]1COC(=O)N1 | 16.9 µM | 15.3 µM | 0.00552 µM | 0.00071 µM | > 1 µM | – | – |
| CN1CCC(COc2cc3ncnc(Nc4ccc(F)c(Cl)c4F)c3cc2NC(=O)[C@H]2COC(=O)N2)CC1 | 5.3 µM | 13.5 µM | – | – | – | – | – |
| CCOc1cc2ncnc(Nc3ccc(OCc4cccc(F)c4)c(Cl)c3)c2cc1NC(=O)[C@H]1COC(=O)N1 | 4.15 µM | 4.75 µM | 0.00119 µM | 0.00549 µM | 0.111 µM | > 50 µM | > 100 µM |
| CCOc1cc2ncnc(Nc3ccc(OCC4CC4)c(Cl)c3)c2cc1NC(=O)[C@@H]1COC(=O)N1 | 5.05 µM | 5.08 µM | 0.0378 µM | 0.0521 µM | 0.0808 µM | 28.9 µM | > 100 µM |
| CN1CC[C@H](Oc2cc3ncnc(Nc4ccc(F)c(Cl)c4)c3cc2NC(=O)[C@@H]2COC(=O)N2)C1 | 12.6 µM | 13.6 µM | – | – | – | – | – |
| CCOc1cc2ncnc(Nc3ccc(Oc4ccc(C)nc4)c(Cl)c3)c2cc1NC(=O)[C@@H]1COC(=O)N1 | 11.2 µM | 7.65 µM | – | – | – | – | – |
